Experimental data from ChEMBL document CHEMBL5724801, “EUbOPEN Chemogenomics Library - Multiplex” (2024).
Several values for one entry are separate records, joined by “and”; a condition that tells them apart may be missing. Equal entries are not always repeated.

Tested on: U2OS
Experiment: Multiplex assay against U2OS
Assay type: toxicity, cell-based
Conditions: human, 12 h, 1 µM, compound concentration 1 uM
Procedure, shortened: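 Live cells carried four stains from seeding: Hoechst33342, BioTracker Green Microtubule Cytoskeleton Dye, MitoTracker Red and Annexin V Alexa Fluor 680. They were imaged on a CQ1 microscope at 37°C and 5% CO2 after compound addition. Using CellPathfinder machine-learning gating, cells were split into Hoechst high-intensity objects or normal cells, normal cells into healthy, pyknosed or fragmented nuclei, and pyknosed cells into mitotic or apoptotic; tubulin, mitochondrial-mass and membrane-permeability phenotypes are per cents of healthy-nucleus cells.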

Row | SMILES | Population Apoptotic (%) | Population Fragmented Nuclei (%) | Population Healthy Nuclei (%) | Population Hoechst High Intensity Objects (%) | Population Membrane Permeable-Phenotype (%) | Population Mitochondria Different-Phenotype (%) | Population Mitotic Cells (%) | Population Normal (%) | Population Pyknosed Nuclei (%) | Population Tubulin-Different-Phenotype (%)
1 | Cc1ccc(-c2c(C(=O)CF)n(CCCO)c3ncnc(N)c23)cc1 | 36.11% and 57.14% | 2.07% and 1.92% | 88.63% and 84.62% | 0% | 0.29% and 2.27% | 0% and 2.27% | 63.89% and 42.86% | 100% | 9.3% and 13.46% | 0.29% and 0%
2 | Cc1c(-c2cc(-c3ccccc3Cl)no2)cnn1C1CCNCC1.Cl | 35.85% and 50% | 2.99% and 1.04% | 85.68% and 82.29% | 0% | 0.5% and 3.8% | 0% and 8.86% | 64.15% and 50% | 100% | 11.32% and 16.67% | 1.5% and 1.9%

Same assay, conditions: human, 12 h, 1 µM, compound concentration 1 uM

Row | SMILES | Total Cell Count
3 | Cc1c(-c2cc(-c3ccccc3Cl)no2)cnn1C1CCNCC1.Cl | 468 and 192

Same assay, conditions: human, 12 h, 10 µM, compound concentration 10 uM

Row | SMILES | Population Apoptotic (%) | Population Fragmented Nuclei (%) | Population Healthy Nuclei (%) | Population Hoechst High Intensity Objects (%) | Population Membrane Permeable-Phenotype (%) | Population Mitochondria Different-Phenotype (%) | Population Mitotic Cells (%) | Population Normal (%) | Population Pyknosed Nuclei (%) | Population Tubulin-Different-Phenotype (%)
4 | Cc1ccc(-c2c(C(=O)CF)n(CCCO)c3ncnc(N)c23)cc1 | 50% and 52.94% | 1.91% and 5.78% | 88.83% and 84.39% | 0% | 0.61% and 4.11% | 0% and 3.42% | 50% and 47.06% | 100% | 9.26% and 9.83% | 0.61% and 0%
5 | Cc1c(-c2cc(-c3ccccc3Cl)no2)cnn1C1CCNCC1.Cl | 35.61% and 27.88% | 0.94% and 2.96% | 57.68% and 20% | 0% | 28.26% and 22.22% |  | 64.39% and 72.12% | 100% | 41.38% and 77.04% | 85.87% and 88.89%

Same assay, conditions: human, 12 h, 10 µM, compound concentration 10 uM

Row | SMILES | Total Cell Count
6 | Cc1ccc(-c2c(C(=O)CF)n(CCCO)c3ncnc(N)c23)cc1 | 367 and 173
7 | Cc1c(-c2cc(-c3ccccc3Cl)no2)cnn1C1CCNCC1.Cl | 319 and 135

Same assay, conditions: human, 24 h, 1 µM, compound concentration 1 uM

Row | SMILES | Population Apoptotic (%) | Population Fragmented Nuclei (%) | Population Healthy Nuclei (%) | Population Hoechst High Intensity Objects (%) | Population Membrane Permeable-Phenotype (%) | Population Mitochondria Different-Phenotype (%) | Population Mitotic Cells (%) | Population Normal (%) | Population Pyknosed Nuclei (%) | Population Tubulin-Different-Phenotype (%)
8 | Cc1ccc(-c2c(C(=O)CF)n(CCCO)c3ncnc(N)c23)cc1 | 47.37% and 40% | 1.55% and 4.48% | 91.09% and 84.33% | 0% | 0.43% and 3.54% | 0% and 2.65% | 52.63% and 60% | 100% | 7.36% and 11.19% | 0.21% and 0.88%
9 | Cc1c(-c2cc(-c3ccccc3Cl)no2)cnn1C1CCNCC1.Cl | 37.5% and 39.02% | 2.05% and 3.23% | 87.85% and 80.24% | 0% | 0.18% and 2.01% | 0.18% and 7.54% | 62.5% and 60.98% | 100% | 10.09% and 16.53% | 1.08% and 1.51%

Same assay, conditions: human, 24 h, 1 µM, compound concentration 1 uM

Row | SMILES | Total Cell Count
10 | Cc1c(-c2cc(-c3ccccc3Cl)no2)cnn1C1CCNCC1.Cl | 634 and 248

Same assay, conditions: human, 24 h, 10 µM, compound concentration 10 uM

Row | SMILES | Population Apoptotic (%) | Population Fragmented Nuclei (%) | Population Healthy Nuclei (%) | Population Hoechst High Intensity Objects (%) | Population Membrane Permeable-Phenotype (%) | Population Mitochondria Different-Phenotype (%) | Population Mitotic Cells (%) | Population Normal (%) | Population Pyknosed Nuclei (%) | Population Tubulin-Different-Phenotype (%)
11 | Cc1ccc(-c2c(C(=O)CF)n(CCCO)c3ncnc(N)c23)cc1 | 54.05% and 43.48% | 2.71% and 3.7% | 89.58% and 86.83% | 0% | 0.93% and 5.21% | 0% and 4.27% | 45.95% and 56.52% | 100% | 7.71% and 9.47% | 1.4% and 0.47%
12 | Cc1c(-c2cc(-c3ccccc3Cl)no2)cnn1C1CCNCC1.Cl | 38.83% and 47.71% | 2.56% and 6.16% | 49.23% and 19.18% | 0% and 0.68% | 21.88% and 17.86% |  | 61.17% and 52.29% | 100% and 99.32% | 48.21% and 74.66% | 79.17% and 60.71%

Same assay, conditions: human, 24 h, 10 µM, compound concentration 10 uM

Row | SMILES | Total Cell Count
13 | Cc1ccc(-c2c(C(=O)CF)n(CCCO)c3ncnc(N)c23)cc1 | 480 and 243
14 | Cc1c(-c2cc(-c3ccccc3Cl)no2)cnn1C1CCNCC1.Cl | 390 and 147

Same assay, conditions: human, 48 h, 1 µM, compound concentration 1 uM

Row | SMILES | Population Apoptotic (%) | Population Fragmented Nuclei (%) | Population Healthy Nuclei (%) | Population Hoechst High Intensity Objects (%) | Population Membrane Permeable-Phenotype (%) | Population Mitochondria Different-Phenotype (%) | Population Mitotic Cells (%) | Population Normal (%) | Population Pyknosed Nuclei (%) | Population Tubulin-Different-Phenotype (%)
15 | Cc1ccc(-c2c(C(=O)CF)n(CCCO)c3ncnc(N)c23)cc1 | 33.82% and 20% | 3.18% and 5% | 89.85% and 81.36% | 0% | 1.26% and 1.12% | 0% and 2.23% | 66.18% and 80% | 100% | 6.97% and 13.64% | 0.34% and 0.56%
16 | Cc1c(-c2cc(-c3ccccc3Cl)no2)cnn1C1CCNCC1.Cl | 42.02% and 57.78% | 2.39% and 2.74% | 86.66% and 84.93% | 0% | 1.59% and 2.58% | 0.11% and 7.74% | 57.98% and 42.22% | 100% | 10.95% and 12.33% | 2.23% and 3.55%

Same assay, conditions: human, 48 h, 1 µM, compound concentration 1 uM

Row | SMILES | Total Cell Count
17 | Cc1c(-c2cc(-c3ccccc3Cl)no2)cnn1C1CCNCC1.Cl | 1087 and 365

Same assay, conditions: human, 48 h, 10 µM, compound concentration 10 uM

Row | SMILES | Population Apoptotic (%) | Population Fragmented Nuclei (%) | Population Healthy Nuclei (%) | Population Hoechst High Intensity Objects (%) | Population Membrane Permeable-Phenotype (%) | Population Mitochondria Different-Phenotype (%) | Population Mitotic Cells (%) | Population Normal (%) | Population Pyknosed Nuclei (%) | Population Tubulin-Different-Phenotype (%)
18 | Cc1ccc(-c2c(C(=O)CF)n(CCCO)c3ncnc(N)c23)cc1 | 49.33% and 48.98% | 2.94% and 2.66% | 89.18% and 85.47% | 0% | 0.94% and 1.13% | 0% and 1.42% | 50.67% and 51.02% | 100% | 7.88% and 11.86% | 1.06% and 0.57%
19 | Cc1c(-c2cc(-c3ccccc3Cl)no2)cnn1C1CCNCC1.Cl | 59.43% and 95.93% | 1.36% and 2.17% |  | 0.68% and 0% |  |  |  | 99.32% and 100% | 55.33% and 89.13% | 49.21% and 50%

Same assay, conditions: human, 48 h, 10 µM, compound concentration 10 uM

Row | SMILES | Total Cell Count
20 | Cc1ccc(-c2c(C(=O)CF)n(CCCO)c3ncnc(N)c23)cc1 | 952 and 413
